Results: ChEMBL document CHEMBL4840305, “Structure-guided design and development of novel N-phenylpyrimidin-2-amine derivatives as potential c-Met inhibitors” (Eur J Med Chem, 2021)

Legend:
HepG2 = test: cells; details: Homo sapiens
PANC-1 = test: cells; details: Homo sapiens
PC-3 = test: cells; details: Homo sapiens
CAKI-1 = test: cells; details: Homo sapiens
HCT-116 = test: cells; details: Homo sapiens
[1] = target: Hepatocyte growth factor receptor (Homo sapiens, UniProt P08581); test: Inhibition of c-MET kinase (unknown origin) using poly(Glu:Tyr)(4:1) as substrate by ELISA
Hepatocyte growth factor receptor, sequence (P08581 whole entry): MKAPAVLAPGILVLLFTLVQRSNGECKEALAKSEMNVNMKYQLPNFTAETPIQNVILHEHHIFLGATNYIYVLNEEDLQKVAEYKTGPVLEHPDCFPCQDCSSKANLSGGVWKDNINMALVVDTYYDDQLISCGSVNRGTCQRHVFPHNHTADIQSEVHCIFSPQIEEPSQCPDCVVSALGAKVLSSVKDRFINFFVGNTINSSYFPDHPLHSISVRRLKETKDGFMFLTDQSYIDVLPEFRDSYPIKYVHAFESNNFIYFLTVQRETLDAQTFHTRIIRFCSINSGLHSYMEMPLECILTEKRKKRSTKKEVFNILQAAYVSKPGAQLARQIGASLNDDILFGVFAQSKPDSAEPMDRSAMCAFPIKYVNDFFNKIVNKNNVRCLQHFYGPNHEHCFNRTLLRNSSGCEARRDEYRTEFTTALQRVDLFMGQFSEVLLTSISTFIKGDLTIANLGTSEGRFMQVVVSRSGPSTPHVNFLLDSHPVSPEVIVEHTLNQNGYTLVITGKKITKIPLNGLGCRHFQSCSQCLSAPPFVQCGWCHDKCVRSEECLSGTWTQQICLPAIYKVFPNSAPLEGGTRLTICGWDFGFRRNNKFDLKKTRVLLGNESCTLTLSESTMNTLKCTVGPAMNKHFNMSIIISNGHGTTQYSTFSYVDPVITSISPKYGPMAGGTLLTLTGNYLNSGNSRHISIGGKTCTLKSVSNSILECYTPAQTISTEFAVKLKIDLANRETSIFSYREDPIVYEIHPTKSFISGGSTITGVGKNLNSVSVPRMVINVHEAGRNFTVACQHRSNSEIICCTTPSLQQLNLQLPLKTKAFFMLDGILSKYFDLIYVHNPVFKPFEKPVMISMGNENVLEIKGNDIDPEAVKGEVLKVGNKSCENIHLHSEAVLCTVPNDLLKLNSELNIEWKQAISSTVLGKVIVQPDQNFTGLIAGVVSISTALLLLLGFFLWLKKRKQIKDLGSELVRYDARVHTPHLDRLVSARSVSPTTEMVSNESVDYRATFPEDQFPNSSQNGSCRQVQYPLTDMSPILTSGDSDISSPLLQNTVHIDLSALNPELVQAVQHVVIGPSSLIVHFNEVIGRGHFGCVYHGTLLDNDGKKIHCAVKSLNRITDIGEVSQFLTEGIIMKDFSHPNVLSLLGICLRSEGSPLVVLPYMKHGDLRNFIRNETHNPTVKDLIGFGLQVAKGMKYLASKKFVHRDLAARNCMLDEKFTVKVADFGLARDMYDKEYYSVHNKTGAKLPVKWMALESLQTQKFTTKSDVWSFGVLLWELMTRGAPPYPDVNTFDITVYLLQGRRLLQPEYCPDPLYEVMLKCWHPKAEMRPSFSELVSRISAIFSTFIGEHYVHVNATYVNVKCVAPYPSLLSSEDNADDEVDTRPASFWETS

[2] = target: Voltage-gated inwardly rectifying potassium channel KCNH2 (Homo sapiens, UniProt Q12809); test: Inhibition of human ERG
Voltage-gated inwardly rectifying potassium channel KCNH2, sequence (Q12809 whole entry): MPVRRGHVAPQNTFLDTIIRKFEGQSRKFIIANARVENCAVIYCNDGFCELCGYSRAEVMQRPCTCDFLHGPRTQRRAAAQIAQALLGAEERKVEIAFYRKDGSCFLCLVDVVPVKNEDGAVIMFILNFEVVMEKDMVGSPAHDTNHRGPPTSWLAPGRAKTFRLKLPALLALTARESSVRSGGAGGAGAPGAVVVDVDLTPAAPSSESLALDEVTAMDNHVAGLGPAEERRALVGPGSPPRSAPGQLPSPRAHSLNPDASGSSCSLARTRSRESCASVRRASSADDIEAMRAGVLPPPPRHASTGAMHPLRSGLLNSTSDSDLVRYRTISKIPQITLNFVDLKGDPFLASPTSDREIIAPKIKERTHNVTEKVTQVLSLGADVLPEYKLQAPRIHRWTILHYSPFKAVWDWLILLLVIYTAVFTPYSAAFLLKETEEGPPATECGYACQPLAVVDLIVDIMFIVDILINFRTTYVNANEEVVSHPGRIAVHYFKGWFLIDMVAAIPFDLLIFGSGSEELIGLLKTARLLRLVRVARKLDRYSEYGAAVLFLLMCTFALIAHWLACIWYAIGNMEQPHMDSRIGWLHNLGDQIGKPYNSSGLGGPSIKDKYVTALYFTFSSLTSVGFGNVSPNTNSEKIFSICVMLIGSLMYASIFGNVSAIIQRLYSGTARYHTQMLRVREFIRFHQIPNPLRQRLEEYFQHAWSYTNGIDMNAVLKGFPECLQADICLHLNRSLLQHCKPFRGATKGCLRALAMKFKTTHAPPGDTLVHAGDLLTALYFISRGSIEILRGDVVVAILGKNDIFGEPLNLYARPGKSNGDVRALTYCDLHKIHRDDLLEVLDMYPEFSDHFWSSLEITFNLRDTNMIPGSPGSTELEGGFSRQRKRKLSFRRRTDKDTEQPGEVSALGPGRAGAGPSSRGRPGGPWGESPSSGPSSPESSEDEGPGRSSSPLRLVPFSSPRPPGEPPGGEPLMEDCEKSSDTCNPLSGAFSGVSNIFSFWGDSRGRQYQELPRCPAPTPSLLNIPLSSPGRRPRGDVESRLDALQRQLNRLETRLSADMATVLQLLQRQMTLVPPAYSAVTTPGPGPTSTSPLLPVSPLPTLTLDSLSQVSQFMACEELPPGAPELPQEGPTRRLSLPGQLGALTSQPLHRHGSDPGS

[3] = AUC(0 to t) in Sprague-Dawley rat at 4 mg/kg, iv by LC-MS/MS analysis; assay type: ADME, organism-based; set-up: dose 4 mg/kg; details: in vivo
Outline: (§1)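 Male SD rats were used. Compound concentrations in plasma were measured by LC/MS/MS. The oral arm was dosed at 20 mg/kg.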

[4] = Acute toxicity in ICR mouse assessed as animal survival at 600 mg/kg, po measured on day 14 (reference value: 100%); assay type: organism-based; details: in vivo, time 14 day
[5] = Cmax in Sprague-Dawley rat at 4 mg/kg, iv by LC-MS/MS analysis; assay type: ADME, organism-based; set-up: route intravenous, dose 4 mg/kg; details: in vivo
Outline: as §1

[6] = Acute toxicity in ICR mouse assessed as abnormalities in heart at 600 to 1200 mg/kg, po administered as single dose and measured on day 14; assay type: organism-based; details: in vivo, 336 h, dose 600-1200 mg/kg, time 14 day
[7] = Acute toxicity in ICR mouse assessed as animal survival at 1500 mg/kg, po measured on day 14 (reference value: 100%); assay type: organism-based; details: in vivo, time 14 day
[8] = Acute toxicity in ICR mouse assessed as animal survival at 1000 mg/kg, po measured on day 14 (reference value: 100%); assay type: organism-based; details: in vivo, time 14 day
[9] = Tmax in Sprague-Dawley rat at 20 mg/kg, po by LC-MS/MS analysis; assay type: ADME, organism-based; details: in vivo
Outline: as §1

[10] = Half life in Sprague-Dawley rat at 20 mg/kg, po by LC-MS/MS analysis; assay type: ADME, organism-based; details: in vivo
Outline: as §1

[11] = Apparent clearance during terminal phase in Sprague-Dawley rat at 4 mg/kg, iv by LC-MS/MS analysis; assay type: ADME, organism-based; details: in vivo
Outline: as §1

[12] = AUC(0 to t) in Sprague-Dawley rat at 20 mg/kg, po by LC-MS/MS analysis; assay type: ADME, organism-based; set-up: dose 20 mg/kg; details: in vivo
[13] = Acute toxicity in ICR mouse assessed as animal survival at 2000 mg/kg, po measured on day 14 (reference value: 100%); assay type: organism-based; details: in vivo, time 14 day
[14] = Half life in Sprague-Dawley rat at 4 mg/kg, iv by LC-MS/MS analysis; assay type: ADME, organism-based; details: in vivo
Outline: as §1

[15] = Acute toxicity in ICR mouse assessed as animal survival at 1200 mg/kg, po measured on day 14 (reference value: 100%); assay type: organism-based; details: in vivo, time 14 day
[16] = Cmax in Sprague-Dawley rat at 20 mg/kg, po by LC-MS/MS analysis; assay type: ADME, organism-based; set-up: route oral, dose 20 mg/kg; details: in vivo
Outline: as §1

[17] = Acute toxicity in ICR mouse assessed as abnormalities in liver at 600 to 1200 mg/kg, po administered as single dose and measured on day 14; assay type: organism-based; details: in vivo, 336 h, dose 600-1200 mg/kg, time 14 day
[18] = Apparent clearance during terminal phase in Sprague-Dawley rat at 20 mg/kg, po by LC-MS/MS analysis; assay type: ADME, organism-based; details: in vivo, read-out: CLz/F (converted)
Outline: as §1

[19] = Acute toxicity in ICR mouse assessed as abnormalities in kidneys at 600 to 1200 mg/kg, po administered as single dose and measured on day 14; assay type: organism-based; details: in vivo, 336 h, dose 600-1200 mg/kg, time 14 day
[20] = Acute toxicity in ICR mouse assessed as animal survival at 800 mg/kg, po measured on day 14 (reference value: 100%); assay type: organism-based; details: in vivo, time 14 day
[21] = Oral bioavailability in Sprague-Dawley rat at 20 mg/kg by LC-MS/MS analysis; assay type: ADME, organism-based; details: in vivo
Outline: as §1

IC50 (HepG2)	IC50 (PANC-1)	IC50 (PC-3)	IC50 (CAKI-1)	IC50 (HCT-116)	IC50 [1]	SMILES	further results
5970 nM	5530 nM	4710 nM	2690 nM	7990 nM	–	O=C(Nc1ccc(F)cc1)C1(C(=O)Nc2ccc(Oc3cc(Nc4cccc(N5CCOCC5)c4)ncn3)c(F)c2)CC1	–
1730 nM	3160 nM	2250 nM	1630 nM	2020 nM	–	CN1CCN(c2cccc(Nc3nccc(Oc4ccc(NC(=O)C5(C(=O)Nc6ccc(F)cc6)CC5)cc4)n3)c2)CC1	–
–	–	–	–	–	> 2000 nM	COC(=O)c1ccc(Nc2nccc(Oc3ccc(NC(=O)C4(C(=O)Nc5ccc(F)cc5)CC4)cc3)n2)c(OC)c1	–
2210 nM	3400 nM	2340 nM	2920 nM	3150 nM	–	O=C(Nc1ccc(F)cc1)C1(C(=O)Nc2ccc(Oc3ccnc(Nc4cccc(N5CCOCC5)c4)n3)c(F)c2)CC1	–
4860 nM	4010 nM	3300 nM	2590 nM	4790 nM	–	O=C(Nc1ccc(F)cc1)C1(C(=O)Nc2ccc(Oc3ccnc(Nc4cccc(N5CCOCC5)c4)c3)cc2)CC1	–
–	–	–	–	–	> 2000 nM	COC(=O)c1ccc(Nc2nccc(Oc3ccc(NC(=O)C4(C(=O)Nc5ccc(F)cc5)CC4)cc3)n2)nc1	–
7010 nM	2850 nM	1930 nM	3310 nM	3560 nM	–	CNC(=O)c1cccc(Nc2nccc(Oc3ccc(NC(=O)C4(C(=O)Nc5ccc(F)cc5)CC4)cc3)n2)c1	–
–	–	–	–	–	> 1000 nM	O=C(Nc1ccc(F)cc1)c1ccccc1Nc1ccc(Oc2ccnc(Nc3cccc(CN4CCOCC4)c3)n2)cc1	–
–	–	–	–	–	> 1000 nM	O=C(Nc1ccc(F)cc1)c1ccccc1Nc1ccc(Oc2ccnc(Nc3cccc(N4CCOCC4)c3)n2)cc1	–
2100 nM	2000 nM	1800 nM	1880 nM	2340 nM	–	Cc1c(C(=O)Nc2ccc(Oc3ccnc(Nc4cccc(N5CCOCC5)c4)n3)c(F)c2)c(=O)n(-c2ccccc2)n1C	–
3570 nM	6670 nM	2650 nM	3900 nM	4200 nM	–	O=C(Nc1ccc(F)cc1)C1(C(=O)Nc2ccc(Oc3ccnc(Nc4cccc(N5CCOCC5)c4)n3)cc2)CC1	–
–	–	–	–	–	> 1000 nM	O=C(Nc1ccc(Oc2ccnc(Nc3cccc(N4CCOCC4)c3)n2)cc1)c1ccccc1Nc1ccc(F)cc1	–
3240 nM	3280 nM	2600 nM	1470 nM	3140 nM	–	O=C1CCCc2cc(Nc3nccc(Oc4ccc(NC(=O)C5(C(=O)Nc6ccc(F)cc6)CC5)cc4)n3)ccc2N1	–
–	–	–	–	–	> 1000 nM	O=C(Nc1ccc(Oc2ccnc(Nc3cccc(CN4CCOCC4)c3)n2)cc1)c1ccccc1Nc1ccc(F)cc1	–
–	–	–	–	–	> 2000 nM	COc1cc(C(=O)NCC2CC2)ccc1Nc1nccc(Oc2ccc(NC(=O)C3(C(=O)Nc4ccc(F)cc4)CC3)cc2)n1	–
–	–	–	–	–	–	COc1cc2nccc(Oc3ccc(NC(=O)C4(C(=O)Nc5ccc(F)cc5)CC4)cc3)c2cc1OC [CABOZANTINIB]	IC50 [2]: > 30000 nM

SMILES	IC50 (HepG2)	IC50 (PANC-1)	IC50 (PC-3)	IC50 (CAKI-1)	IC50 (HCT-116)	IC50 [1]	further results
Cc1c(C(=O)Nc2ccc(Oc3ccnc(Nc4cccc(N5CCOCC5)c4)n3)cc2)c(=O)n(-c2ccccc2)n1C	1340 nM	1010 nM	1340 nM	530 nM	1370 nM	–	IC50 [2]: > 40000 nM; AUC(0-t) [3]: 8220 ng·h/mL; survival at 336 h [4]: 100%; Cmax [5]: 2470 ng/mL; Activity [6]: Non-Toxic; survival at 336 h [7]: 70%; survival at 336 h [8]: 100%; Tmax [9]: 6 h; half-life [10]: 9.04 h; CLz/F [11]: 6.83 mL/min/kg; AUC(0-t) [12]: 19000 ng·h/mL; survival at 336 h [13]: 0%; half-life [14]: 8.9 h; survival at 336 h [15]: 100%; Cmax [16]: 3050 ng/mL; Activity [17]: Non-Toxic; CL/F [18]: 11 mL/min/kg; Activity [19]: Non-Toxic; survival at 336 h [20]: 100%; bioavailability [21]: 59.3%
